# In ChEMBL document CHEMBL2086252, “Syntheses and evaluation of anticonvulsant activity of novel branched alkyl carbamates” (J Med Chem, 2012):
# Calls of active or inactive are those of the source. The rule behind the calls is not given here.
# Experiments:
# Rattus norvegicus [1] = test: Protective index, ratio of TD50 for po dosed Sprague-Dawley albino rat by rotarod test to ED50 for po dosed Sprague-Dawley albino rat by subcutaneous metrazol seizures test; format: functional
# Outline: (§1)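 Protective index calculated as TD50/ED50, with TD50 and ED50 taken from the same species and dosing route.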
# Rattus norvegicus [2] = test: Neurotoxicity in pilocarpine-induced status epilepticus Sprague-Dawley albino rat model assessed as minimal motor impairment at 30 mg/kg, ip after 1 hr by rotarod test; format: toxicity, organism-based; design: dose 30 mg/kg, route intraperitoneal; settings: in vivo
# Outline: (§2)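 Rat pilocarpine status epilepticus model: test carbamate given at 0 or 30 min after the first observed Racine stage 3 motor seizure, which marks SE onset. Neurotoxicity was scored within the same model.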
# Rattus norvegicus [3] = test: Neurotoxicity in pilocarpine-induced status epilepticus Sprague-Dawley albino rat model assessed as minimal motor impairment at 300 mg/kg, ip after 0.5 hrs by rotarod test; format: toxicity, organism-based; design: dose 300 mg/kg, route intraperitoneal; settings: in vivo; outline: as §2
# Rattus norvegicus [4] = test: Neurotoxicity in pilocarpine-induced status epilepticus Sprague-Dawley albino rat model assessed as minimal motor impairment at 100 mg/kg, ip after 0.5 hrs by rotarod test; format: toxicity, organism-based; design: dose 100 mg/kg, route intraperitoneal; settings: in vivo
# Rattus norvegicus [5] = test: Anticonvulsant activity in po dosed Sprague-Dawley albino rat assessed as protection against subcutaneous metrazol-induced seizures; format: functional
# Outline: (§3)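 Quantitative testing: rats dosed orally or ip in MES and scMet tests, and mice dosed ip, including the 6 Hz (32 mA) psychomotor seizure test. ED50 and TD50 were reported in mg/kg with ranges in parentheses. Protective index was calculated as TD50/ED50.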
# Mus musculus [6] = test: Neurotoxicity in albino CF1 mouse assessed as minimal motor impairment at 30 mg/kg, ip after 4 hrs by rotarod test; format: toxicity, organism-based; design: dose 30 mg/kg, route intraperitoneal; settings: in vivo
# Outline: (§4)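 Mice dosed ip at 30, 100 or 300 mg/kg, then tested 0.5 h and 4 h after administration in the MES or scMet test. Protection was recorded as animals protected over animals tested. Neurotoxicity was recorded as motor impairment or sedation, as animals affected over animals tested.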
# Rattus norvegicus [7] = test: Neurotoxicity in pilocarpine-induced status epilepticus Sprague-Dawley albino rat model assessed as minimal motor impairment at 300 mg/kg, ip after 2 hrs by rotarod test; format: toxicity, organism-based; design: dose 300 mg/kg, route intraperitoneal; settings: in vivo; outline: as §2
# Mus musculus [8] = test: Anticonvulsant activity in albino CF1 mouse assessed as protection against subcutaneous metrazol-induced seizures at 30 mg/kg, ip after 0.5 hrs; format: functional, organism-based; design: dose 30 mg/kg; outline: as §4
# Rattus norvegicus [9] = test: Neurotoxicity in pilocarpine-induced status epilepticus Sprague-Dawley albino rat model assessed as minimal motor impairment at 100 mg/kg, ip after 2 hrs by rotarod test; format: toxicity, organism-based; design: dose 100 mg/kg, route intraperitoneal; settings: in vivo
# Mus musculus [10] = test: Anticonvulsant activity in albino CF1 mouse assessed as protection against maximal electroshock-induced seizures at 300 mg/kg, ip after 0.5 hrs; format: functional, organism-based; design: dose 300 mg/kg; outline: as §4
# Rattus norvegicus [11] = test: Neurotoxicity in pilocarpine-induced status epilepticus Sprague-Dawley albino rat model assessed as minimal motor impairment at 30 mg/kg, ip after 0.25 hr by rotarod test; format: toxicity, organism-based; design: dose 30 mg/kg, route intraperitoneal; settings: in vivo; outline: as §2
# Rattus norvegicus [12] = test: Anticonvulsant activity in Sprague-Dawley albino rat assessed as protection against maximal electroshock-induced seizures at 30 mg/kg, po after 2 hrs; format: functional, organism-based; design: dose 30 mg/kg
# Outline: (§5)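 Rats dosed orally. Anti-MES protection was scored as animals protected over animals tested at each time after dosing. Neurotoxicity was scored as motor impairment or sedation, as animals affected over animals tested.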
# Rattus norvegicus [13] = test: Neurotoxicity in Sprague-Dawley albino rat assessed as minimal motor impairment at 30 mg/kg, po by rotarod test; format: toxicity, organism-based; design: dose 30 mg/kg, route oral; settings: in vivo; outline: as §5
# Mus musculus [14] = test: Anticonvulsant activity in albino CF1 mouse assessed as protection against subcutaneous metrazol-induced seizures at 100 mg/kg, ip after 4 hrs; format: functional, organism-based; design: dose 100 mg/kg; outline: as §4
# Mus musculus [15] = test: Anticonvulsant activity in albino CF1 mouse assessed as protection against maximal electroshock-induced seizures at 100 mg/kg, ip after 0.5 hrs; format: functional, organism-based; design: dose 100 mg/kg; outline: as §4
# Mus musculus [16] = test: Anticonvulsant activity in albino CF1 mouse assessed as protection against subcutaneous metrazol-induced seizures at 30 mg/kg, ip after 4 hrs; format: functional, organism-based; design: dose 30 mg/kg; outline: as §4
# Rattus norvegicus [17] = test: Neurotoxicity in pilocarpine-induced status epilepticus Sprague-Dawley albino rat model assessed as minimal motor impairment at 30 mg/kg, ip after 2 hrs by rotarod test; format: toxicity, organism-based; design: dose 30 mg/kg, route intraperitoneal; settings: in vivo; outline: as §2
# Mus musculus [18] = test: Anticonvulsant activity in albino CF1 mouse assessed as protection against maximal electroshock-induced seizures at 300 mg/kg, ip after 4 hrs; format: functional, organism-based; design: dose 300 mg/kg; outline: as §4
# Rattus norvegicus [19] = test: Neurotoxicity in pilocarpine-induced status epilepticus Sprague-Dawley albino rat model assessed as minimal motor impairment at 30 mg/kg, ip after 4 hrs by rotarod test; format: toxicity, organism-based; design: dose 30 mg/kg, route intraperitoneal; settings: in vivo; outline: as §2
# Mus musculus [20] = test: Neurotoxicity in albino CF1 mouse assessed as minimal motor impairment at 100 mg/kg, ip after 4 hrs by rotarod test; format: toxicity, organism-based; design: dose 100 mg/kg, route intraperitoneal; settings: in vivo; outline: as §4
# Mus musculus [21] = test: Anticonvulsant activity in albino CF1 mouse assessed as protection against maximal electroshock-induced seizures at 30 mg/kg, ip after 0.5 hrs; format: functional, organism-based; design: dose 30 mg/kg; outline: as §4
# Rattus norvegicus [22] = test: Neurotoxicity in pilocarpine-induced status epilepticus Sprague-Dawley albino rat model assessed as minimal motor impairment at 100 mg/kg, ip after 0.25 hr by rotarod test; format: toxicity, organism-based; design: dose 100 mg/kg, route intraperitoneal; settings: in vivo
# [23] = Neurotoxicity in po dosed Sprague-Dawley albino rat assessed as minimal motor impairment by rotarod test; format: toxicity, organism-based; settings: in vivo
# Outline: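 Rats dosed orally; 4 rats per time point after dosing. Neurotoxicity was scored as motor impairment or sedation and reported as number of animals affected over number tested.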
# Rattus norvegicus [24] = test: Neurotoxicity in pilocarpine-induced status epilepticus Sprague-Dawley albino rat model assessed as minimal motor impairment at 300 mg/kg, ip after 1 hr by rotarod test; format: toxicity, organism-based; design: dose 300 mg/kg, route intraperitoneal; settings: in vivo; outline: as §2
# Rattus norvegicus [25] = test: Neurotoxicity in pilocarpine-induced status epilepticus Sprague-Dawley albino rat model assessed as minimal motor impairment at 100 mg/kg, ip after 4 hrs by rotarod test; format: toxicity, organism-based; design: dose 100 mg/kg, route intraperitoneal; settings: in vivo
# Rattus norvegicus [26] = test: Anticonvulsant activity in Sprague-Dawley albino rat assessed as protection against maximal electroshock-induced seizures at 30 mg/kg, po after 4 hrs; format: functional, organism-based; design: dose 30 mg/kg; outline: as §5
# Mus musculus [27] = test: Neurotoxicity in albino CF1 mouse assessed as minimal motor impairment at 30 mg/kg, ip after 0.5 hrs by rotarod test; format: toxicity, organism-based; design: dose 30 mg/kg, route intraperitoneal; settings: in vivo; outline: as §4
# Rattus norvegicus [28] = test: Anticonvulsant activity in po dosed Sprague-Dawley albino rat assessed as protection against maximal electroshock-induced seizures; format: functional; outline: as §3
# Mus musculus [29] = test: Anticonvulsant activity in albino CF1 mouse assessed as protection against subcutaneous metrazol-induced seizures at 300 mg/kg, ip after 0.5 hrs; format: functional, organism-based; design: dose 300 mg/kg; outline: as §4
# Rattus norvegicus [30] = test: Neurotoxicity in pilocarpine-induced status epilepticus Sprague-Dawley albino rat model assessed as minimal motor impairment at 300 mg/kg, ip after 0.25 hr by rotarod test; format: toxicity, organism-based; design: dose 300 mg/kg, route intraperitoneal; settings: in vivo; outline: as §2
# Mus musculus [31] = test: Anticonvulsant activity in albino CF1 mouse assessed as protection against maximal electroshock-induced seizures at 30 mg/kg, ip after 4 hrs; format: functional, organism-based; design: dose 30 mg/kg; outline: as §4
# Rattus norvegicus [32] = test: Anticonvulsant activity in ip dosed Sprague-Dawley albino rat assessed as protection against pilocarpine-induced status epilepticus after 0.5 hrs; format: functional
# Outline: (§6)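 Pilocarpine status epilepticus model in rats. Number and severity of convulsive seizures were observed behaviourally.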
# Mus musculus [33] = test: Neurotoxicity in albino CF1 mouse assessed as minimal motor impairment at 300 mg/kg, ip after 4 hrs by rotarod test; format: toxicity, organism-based; design: dose 300 mg/kg, route intraperitoneal; settings: in vivo; outline: as §4
# Rattus norvegicus [34] = test: Neurotoxicity in pilocarpine-induced status epilepticus Sprague-Dawley albino rat model assessed as minimal motor impairment at 300 mg/kg, ip after 4 hrs by rotarod test; format: toxicity, organism-based; design: dose 300 mg/kg, route intraperitoneal; settings: in vivo; outline: as §2
# Rattus norvegicus [35] = test: Anticonvulsant activity in Sprague-Dawley albino rat assessed as protection against maximal electroshock-induced seizures at 30 mg/kg, po after 1 hr; format: functional, organism-based; design: dose 30 mg/kg; outline: as §5
# Mus musculus [36] = test: Anticonvulsant activity in albino CF1 mouse assessed as protection against maximal electroshock-induced seizures at 100 mg/kg, ip after 4 hrs; format: functional, organism-based; design: dose 100 mg/kg; outline: as §4
# Rattus norvegicus [37] = test: Protective index, ratio of TD50 for po dosed Sprague-Dawley albino rat by rotarod test to ED50 for po dosed Sprague-Dawley albino rat by maximal electroshock seizures test; format: functional; outline: as §1
# Mus musculus [38] = test: Anticonvulsant activity in albino CF1 mouse assessed as protection against subcutaneous metrazol-induced seizures at 300 mg/kg, ip after 4 hrs; format: functional, organism-based; design: dose 300 mg/kg; outline: as §4
# Rattus norvegicus [39] = test: Neurotoxicity in pilocarpine-induced status epilepticus Sprague-Dawley albino rat model assessed as minimal motor impairment at 30 mg/kg, ip after 0.5 hrs by rotarod test; format: toxicity, organism-based; design: dose 30 mg/kg, route intraperitoneal; settings: in vivo; outline: as §2
# Mus musculus [40] = test: Anticonvulsant activity in albino CF1 mouse assessed as protection against subcutaneous metrazol-induced seizures at 100 mg/kg, ip after 0.5 hrs; format: functional, organism-based; design: dose 100 mg/kg; outline: as §4
# Rattus norvegicus [41] = test: Anticonvulsant activity in Sprague-Dawley albino rat assessed as protection against pilocarpine-induced status epilepticus at 65 mg/kg, ip; format: functional, organism-based; design: dose 65 mg/kg; outline: as §6
compound,measurement,setting,value
CCC(C)C(CC)COC(N)=O (racemic),Ratio TD50/ED50,Rattus norvegicus [1],4.3
same,Activity,Rattus norvegicus [2],Non-toxic
same,Activity,Rattus norvegicus [3],Toxic
same,Activity,Rattus norvegicus [4],Toxic
same,ED50,Rattus norvegicus [5],68 mg/kg
same,Activity,Mus musculus [6],Non-toxic
same,Activity,Rattus norvegicus [7],Non-toxic
same,Activity,Mus musculus [8],inactive
same,Activity,Rattus norvegicus [9],Toxic
same,Activity,Mus musculus [10],Active
same,Activity,Rattus norvegicus [11],Non-toxic
same,Activity,Rattus norvegicus [12],inactive
same,Activity,Rattus norvegicus [13],Non-toxic
same,Activity,Mus musculus [14],inactive
same,Activity,Mus musculus [15],Active
same,Activity,Mus musculus [16],inactive
same,Activity,Rattus norvegicus [17],Toxic
same,Activity,Mus musculus [18],inactive
same,Activity,Rattus norvegicus [19],Toxic
same,Activity,Mus musculus [20],Non-toxic
same,Activity,Mus musculus [21],inactive
same,Activity,Rattus norvegicus [22],Toxic
same,TD50,[23],291 mg/kg
same,Activity,Rattus norvegicus [24],Toxic
same,Activity,Rattus norvegicus [25],Toxic
same,Activity,Rattus norvegicus [26],inactive
same,Activity,Mus musculus [27],Non-toxic
same,ED50,Rattus norvegicus [28],52 mg/kg
same,Activity,Mus musculus [29],Active
same,Activity,Rattus norvegicus [30],Toxic
same,Activity,Mus musculus [31],inactive
same,ED50,Rattus norvegicus [32],96 mg/kg
same,ED97,Rattus norvegicus [32],174 mg/kg
same,Activity,Mus musculus [33],Non-toxic
same,Activity,Rattus norvegicus [34],Non-toxic
same,Activity,Rattus norvegicus [35],inactive
same,Activity,Mus musculus [36],inactive
same,Ratio TD50/ED50,Rattus norvegicus [37],5.5
same,Activity,Mus musculus [38],inactive
same,Activity,Rattus norvegicus [39],Non-toxic
same,Activity,Mus musculus [40],Active
same,Activity,Rattus norvegicus [41],Active
